This note sets out measurements from ChEMBL document CHEMBL2311435, “Development of 18F-labeled picolinamide probes for PET imaging of malignant melanoma” (J Med Chem, 2013).

The data set has as its system Mus musculus. The data set can be described thus: Biodistribution in tumor of C57BL/6 mouse xenografted with mouse B16F10 cells at 3.7 MBq, iv after 2 hrs by gamma-scintillation counting analysis. The class given is ADME, organism-based, Neoplasm, B16-F10. The settings on record: in vivo. An outline of the steps: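 1.0 × 10^6 B16F10 cells in PBS injected subcutaneously into the right shoulder of C57BL/6 mice, grown to 0.5 cm (~10 day). Tail-vein injection of about 3.7 MBq (100 μCi) 18F probe in PBS (0.1 M, pH 7.4). Killed at 1.0 or 2.0 h p.i. (n = 4 per group). Tissues excised, weighed and gamma-counted; uptake expressed as %ID/g, mean ± SD.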

`CCN(CC)CCNC(=O)c1ccc([18F])cc1` came in with a Drug uptake of 5.94 % ID/g.
